From ChEMBL document CHEMBL1806372, “Cytotoxic ring A-modified steroid analogues derived from Grundmann's ketone” (Eur J Med Chem, 2011)

What was measured:
Format in all cases: functional
[1] = tested on: NCI-H460; test: Cytotoxicity against human NCI-H460 cells after 48 hrs by sulforhodamine B assay; settings: NCI-H460, 48 h, read-out: LC50 (the source's name)
Summary of the method: (§1)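 NCI 60 human tumour cell line panel run to the NCI protocol. GI50, TGI and LC50 come from log concentration vs % growth inhibition curves for each cell line. Lines insensitive at the top concentration are reported with ">".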

[2] = tested on: COLO 205; test: Cytotoxicity against human COLO205 cells after 48 hrs by sulforhodamine B assay; settings: COLO 205, 48 h, read-out: LC50 (the source's name); summary of the method: as §1
[3] = tested on: HCT-116; test: Cytotoxicity against human HCT116 cells after 48 hrs by sulforhodamine B assay; settings: HCT-116, 48 h, read-out: LC50 (the source's name); summary of the method: as §1
[4] = tested on: HCT-15; test: Cytotoxicity against human HCT15 cells after 48 hrs by sulforhodamine B assay; settings: HCT-15, 48 h, read-out: LC50 (the source's name); summary of the method: as §1
[5] = tested on: KM12; test: Cytotoxicity against human KM12 cells after 48 hrs by sulforhodamine B assay; settings: KM12, 48 h, read-out: LC50 (the source's name); summary of the method: as §1
[6] = tested on: LOX IMVI; test: Cytotoxicity against human LOXIMVI cells after 48 hrs by sulforhodamine B assay; settings: read-out: LC50 (the source's name); summary of the method: as §1
[7] = tested on: Malme-3M; test: Cytotoxicity against human MALME-3M cells after 48 hrs by sulforhodamine B assay; settings: read-out: LC50 (the source's name); summary of the method: as §1
[8] = tested on: M14; test: Cytotoxicity against human M14 cells after 48 hrs by sulforhodamine B assay; settings: M14, 48 h, read-out: LC50 (the source's name); summary of the method: as §1
[9] = tested on: MDA-MB-435; test: Cytotoxicity against human MDA-MB-435 cells after 48 hrs by sulforhodamine B assay; settings: MDA-MB-435, 48 h, read-out: LC50 (the source's name); summary of the method: as §1
[10] = tested on: SK-MEL-2; test: Cytotoxicity against human SK-MEL-2 cells after 48 hrs by sulforhodamine B assay; settings: SK-MEL-2, 48 h, read-out: LC50 (the source's name); summary of the method: as §1
[11] = tested on: UACC-62; test: Cytotoxicity against human UACC62 cells after 48 hrs by sulforhodamine B assay; settings: UACC-62, 48 h, read-out: LC50 (the source's name)
[12] = tested on: OVCAR-3; test: Cytotoxicity against human OVCAR3 cells after 48 hrs by sulforhodamine B assay; settings: OVCAR-3, 48 h, read-out: LC50 (the source's name); summary of the method: as §1
[13] = tested on: OVCAR-5; test: Cytotoxicity against human OVCAR5 cells after 48 hrs by sulforhodamine B assay; settings: OVCAR-5, 48 h, read-out: LC50 (the source's name); summary of the method: as §1
[14] = tested on: TK-10; test: Cytotoxicity against human TK10 cells after 48 hrs by sulforhodamine B assay; settings: TK-10, 48 h, read-out: LC50 (the source's name)
[15] = tested on: UO-31; test: Cytotoxicity against human UO31 cells after 48 hrs by sulforhodamine B assay; settings: UO-31, 48 h, read-out: LC50 (the source's name)
[16] = Cytotoxicity against human Hs 578T cells after 48 hrs by sulforhodamine B assay; settings: read-out: LC50 (the source's name); summary of the method: as §1
[17] = tested on: OVCAR-8; test: Growth inhibition of human OVCAR8 cells after 48 hrs by sulforhodamine B assay; settings: OVCAR-8, 48 h
Summary of the method: (§2)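 GI50, TGI and LC50 were derived from log concentration versus % growth inhibition curves for each cell line. GI50 is the concentration giving a 50% decrease in net cell growth. Insensitive lines are reported as greater than the highest concentration.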

[18] = tested on: SK-OV-3; test: Growth inhibition of human SKOV3 cells after 48 hrs by sulforhodamine B assay; settings: SK-OV-3, 48 h
Summary of the method: (§3)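 NCI 60-cell panel five-dose assay. GI50, TGI and LC50 are derived from log concentration versus % growth inhibition curves. Cell lines insensitive at the top concentration are given a ">" prefix.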

[19] = tested on: PC-3; test: Growth inhibition of human PC3 cells after 48 hrs by sulforhodamine B assay; settings: PC-3, 48 h; summary of the method: as §2
[20] = tested on: CCRF-CEM; test: Cytotoxicity against human CCRF-CEM cells after 48 hrs by sulforhodamine B assay; settings: read-out: LC50 (the source's name); summary of the method: as §1
[21] = tested on: SR; test: Cytotoxicity against human SR cells after 48 hrs by sulforhodamine B assay; settings: read-out: LC50 (the source's name)
[22] = tested on: HOP-62; test: Cytotoxicity against human HOP62 cells after 48 hrs by sulforhodamine B assay; settings: HOP-62, 48 h, read-out: LC50 (the source's name); summary of the method: as §1
[23] = tested on: HL-60(TB); test: Growth inhibition of human HL-60(TB) cells after 48 hrs by sulforhodamine B assay; settings: HL-60, 48 h
[24] = tested on: K562; test: Growth inhibition of human K562 cells after 48 hrs by sulforhodamine B assay; settings: K562, 48 h
Summary of the method: (§4)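 From log concentration versus % growth curves, GI50 (50% decrease in net growth), TGI (total growth inhibition) and LC50 (net 50% loss of initial cells) are derived for each line.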

[25] = tested on: MOLT-4; test: Growth inhibition of human MOLT4 cells after 48 hrs by sulforhodamine B assay; settings: MOLT-4, 48 h; summary of the method: as §2
[26] = tested on: RPMI-8226; test: Growth inhibition of human RPMI8226 cells after 48 hrs by sulforhodamine B assay; settings: RPMI-8226, 48 h; summary of the method: as §2
[27] = tested on: SR; test: Growth inhibition of human SR cells after 48 hrs by sulforhodamine B assay; summary of the method: as §3
[28] = tested on: A549; test: Growth inhibition of human A549 cells after 48 hrs by sulforhodamine B assay; settings: A549, 48 h; summary of the method: as §4
[29] = tested on: EKVX; test: Growth inhibition of human EKVX cells after 48 hrs by sulforhodamine B assay; summary of the method: as §4
[30] = tested on: NCI-H226; test: Growth inhibition of human NCI-H226 cells after 48 hrs by sulforhodamine B assay; settings: NCI-H226, 48 h; summary of the method: as §2
[31] = tested on: COLO 205; test: Growth inhibition of human COLO205 cells after 48 hrs by sulforhodamine B assay; settings: COLO 205, 48 h; summary of the method: as §4
[32] = tested on: HCT-116; test: Growth inhibition of human HCT116 cells after 48 hrs by sulforhodamine B assay; settings: HCT-116, 48 h; summary of the method: as §4
[33] = tested on: HT-29; test: Growth inhibition of human HT-29 cells after 48 hrs by sulforhodamine B assay; settings: HT-29, 48 h; summary of the method: as §4
[34] = tested on: KM12; test: Growth inhibition of human KM12 cells after 48 hrs by sulforhodamine B assay; settings: KM12, 48 h; summary of the method: as §4
[35] = tested on: SF-539; test: Growth inhibition of human SF539 cells after 48 hrs by sulforhodamine B assay; settings: SF-539, 48 h; summary of the method: as §2
[36] = tested on: Malme-3M; test: Growth inhibition of human MALME-3M cells after 48 hrs by sulforhodamine B assay; summary of the method: as §2
[37] = tested on: SK-MEL-28; test: Growth inhibition of human SK-MEL-28 cells after 48 hrs by sulforhodamine B assay; settings: SK-MEL-28, 48 h; summary of the method: as §2
[38] = tested on: OVCAR-3; test: Growth inhibition of human OVCAR3 cells after 48 hrs by sulforhodamine B assay; settings: OVCAR-3, 48 h; summary of the method: as §2

Compound: CC(C)CCC[C@@H](C)[C@H]1CC[C@H]2C3=CC[C@@H]4C(=O)C=CC(=O)[C@@H]4[C@@H]3CC[C@]12C
- CC50 [1]: > 100000 nM
- CC50 [2]: > 536 nM
- CC50 [3]: > 3910 nM
- CC50 [4]: > 100000 nM
- CC50 [5]: > 100000 nM
- CC50 [6]: > 4100 nM
- CC50 [7]: > 100000 nM
- CC50 [8]: > 100000 nM
- CC50 [9]: > 100000 nM
- CC50 [10]: > 100000 nM
- CC50 [11]: > 100000 nM
- CC50 [12]: > 100000 nM
- CC50 [13]: > 100000 nM
- CC50 [14]: > 100000 nM
- CC50 [15]: > 1750 nM
- CC50 [16]: > 100000 nM
- GI50 [17]: 58 nM
- TGI [17]: 1180 nM
- GI50 [18]: 688 nM
- GI50 [19]: 59 nM
- TGI [19]: 1570 nM
- CC50 [20]: > 100000 nM
- CC50 [21]: > 100000 nM
- CC50 [22]: > 100000 nM
- GI50 [23]: 153 nM
- GI50 [24]: 249 nM
- TGI [24]: > 100000 nM
- GI50 [25]: 312 nM
- TGI [25]: > 100000 nM
- GI50 [26]: 107 nM
- TGI [26]: 2230 nM
- GI50 [27]: 207 nM
- TGI [27]: > 100000 nM
- GI50 [28]: 58 nM
- TGI [28]: 780 nM
- GI50 [29]: 545 nM
- TGI [29]: > 100000 nM
- GI50 [30]: 480 nM
- GI50 [31]: 80 nM
- TGI [31]: 220 nM
- GI50 [32]: 55 nM
- TGI [32]: 1030 nM
- GI50 [33]: 839 nM
- TGI [33]: > 100000 nM
- GI50 [34]: 338 nM
- TGI [34]: > 100000 nM
- GI50 [35]: 478 nM
- GI50 [36]: 399 nM
- TGI [36]: 2000 nM
- GI50 [37]: 302 nM
- GI50 [38]: 502 nM
- TGI [38]: > 100000 nM

Compound: CC(C)CCC[C@@H](C)[C@H]1CC[C@H]2C3=CCn4c(=O)ccc(=O)n4[C@@H]3CC[C@]12C
- CC50 [1]: 5730 nM
- CC50 [2]: 2360 nM
- CC50 [3]: 594 nM
- CC50 [4]: > 100000 nM
- CC50 [5]: 4440 nM
- CC50 [6]: 3520 nM
- CC50 [7]: 6380 nM
- CC50 [8]: 3320 nM
- CC50 [9]: 7680 nM
- CC50 [10]: 3390 nM
- CC50 [11]: 5450 nM
- CC50 [12]: 4780 nM
- CC50 [13]: 7840 nM
- CC50 [14]: 3600 nM
- CC50 [15]: 4190 nM
- CC50 [16]: > 100000 nM
- GI50 [17]: 317 nM
- TGI [17]: 1580 nM
- GI50 [18]: 1630 nM
- TGI [18]: 2990 nM
- GI50 [19]: 243 nM
- TGI [19]: 1110 nM
- CC50 [20]: > 100000 nM
- CC50 [21]: > 100000 nM
- CC50 [22]: 5330 nM
- GI50 [23]: 113 nM
- TGI [23]: 490 nM
- GI50 [24]: 309 nM
- TGI [24]: 2020 nM
- GI50 [25]: 545 nM
- TGI [25]: 4130 nM
- GI50 [26]: 181 nM
- TGI [26]: 601 nM
- GI50 [27]: 137 nM
- TGI [27]: 758 nM
- GI50 [28]: 325 nM
- TGI [28]: 1240 nM
- GI50 [29]: 1030 nM
- TGI [29]: 2750 nM
- GI50 [30]: 1270 nM
- TGI [30]: 3260 nM
- GI50 [31]: 255 nM
- TGI [31]: 623 nM
- GI50 [32]: 142 nM
- TGI [32]: 291 nM
- GI50 [33]: 616 nM
- TGI [33]: 2070 nM
- GI50 [34]: 443 nM
- TGI [34]: 1510 nM
- GI50 [35]: 1470 nM
- TGI [35]: 2890 nM
- GI50 [36]: 1440 nM
- TGI [36]: 3030 nM
- GI50 [37]: 512 nM
- TGI [37]: 1650 nM
- GI50 [38]: 861 nM
- TGI [38]: 2110 nM
